Measurements collected from several papers.
In brackets after ≈: the same amount, converted by molar mass.

SMILES	organism	test	test system	conditions	quantity	value
CC1=NN(CNc2ccc(Cl)cc2)C(=O)C1=NNn1c(-c2ccccc2)nc2ccccc2c1=O	Aspergillus fumigatus	microbial growth, broth dilution	–	–	MIC	51.5 µM
CC1(C)S[C@@H]2[C@H](NC(=O)[C@H](N)c3ccccc3)C(=O)N2[C@H]1C(=O)O	Enterococcus faecalis	microbial growth, agar dilution	ATCC33186	26.93 µM	inhibition	100%
Cc1nc2ccc(Cl)cn2c1C(=O)N1CCN(Cc2cn(-c3ccc(Br)cc3)nn2)CC1	Leishmania major	parasite growth, resazurin	–	72 h, promastigote	IC50	33.6 µM
CC1=NN(CNc2ccc(O)cc2)C(=O)C1=NNn1c(-c2ccccc2)nc2ccccc2c1=O	Aspergillus fumigatus	microbial growth, broth dilution	–	–	MIC	53.5 µM
Cc1ccc2nc(-c3ccc(N(C)C)cc3)[nH]c2c1	Enterococcus faecalis	microbial growth, broth dilution	ATCC29212	–	MIC	64 µg/mL
COc1cccc(-n2cc(CN3CCN(C(=O)c4c(C)nc5ccc(Cl)cn45)CC3)nn2)c1	Leishmania major	parasite growth, resazurin	–	72 h, promastigote	IC50	112 µM
CC1(C)OB(CC2c3ccccc3C(=O)N2C2CCCCC2)OC1(C)C (centres unmarked)	Leishmania major	parasite growth	–	intracellular, amastigote	IC50	13.2 µM
Oc1ccc(Br)cc1-c1nc2ccccc2[nH]1	Enterococcus faecalis	microbial growth, broth dilution	ATCC29212	–	MIC	128 µg/mL
C[C@@H](c1ncncc1F)[C@](O)(Cn1cncn1)c1ccc(F)cc1F	Acanthamoeba griffini	parasite growth, resazurin	–	7 days	IC50	37.6 µM
CN(C)N1C(=O)c2ccccc2C1CB1OC(C)(C)C(C)(C)O1 (centres unmarked)	Leishmania major	parasite growth	–	intracellular, amastigote	IC50	94.6 µM
Cc1ccc2nc(-c3ccncc3)[nH]c2c1	Enterococcus faecalis	microbial growth, broth dilution	ATCC29212	–	MIC	64 µg/mL
C[C@@H]1[C@H](O)[C@@H](C)/C=C/C=C/C=C/C=C/C=C/C=C/C=C/[C@H](O[C@@H]2O[C@H](C)[C@@H](O)[C@H](N)[C@@H]2O)C[C@@H]2O[C@](O)(C[C@@H](O)C[C@@H](O)[C@H](O)CC[C@@H](O)C[C@@H](O)CC(=O)O[C@H]1C)C[C@H](O)[C@H]2C(=O)O	Aspergillus fumigatus	microbial killing	ATCC204305	–	MFC	2.57 µM (≈ 2.37 µg/mL)
CCCCCCCCCCCCCCCCOP(=O)([O-])OCC[N+](C)(C)C	Leishmania major	parasite growth, resazurin	–	72 h, promastigote	IC50	12.6 µM
Cc1ccc2nc(-c3ccc([N+](=O)[O-])cc3)n(Cc3ccccc3Cl)c2c1	Enterococcus faecalis	microbial growth, broth dilution	ATCC29212	–	MIC	64 µg/mL
Cc1nc2ccc(Cl)cn2c1C(=O)N1CCN(Cc2cn(-c3ccccc3Cl)nn2)CC1	Leishmania major	parasite growth, resazurin	–	72 h, promastigote	IC50	91.5 µM
C[C@@H]1[C@H](O)[C@@H](C)/C=C/C=C/C=C/C=C/C=C/C=C/C=C/[C@H](O[C@@H]2O[C@H](C)[C@@H](O)[C@H](N)[C@@H]2O)C[C@@H]2O[C@](O)(C[C@@H](O)C[C@@H](O)[C@H](O)CC[C@@H](O)C[C@@H](O)CC(=O)O[C@H]1C)C[C@H](O)[C@H]2C(=O)O	Aspergillus fumigatus	microbial growth, resazurin	ATCC204305	–	IC50	1.18 µg/mL
Cc1nc2ccc(Cl)cn2c1C(=O)N1CCN(Cc2cn(-c3ccccc3)nn2)CC1	Leishmania major	parasite growth, resazurin	–	72 h, promastigote	IC50	192 µM
O=C(O)c1cn(C2CC2)c2cc(N3CCNCC3)c(F)cc2c1=O	Enterococcus faecalis	microbial growth, broth dilution	ATCC29212	–	MIC	8 µg/mL
CCCCCCCCCc1cn(CCN2CCN(C(=O)c3c(C)nc4cc(C)ccn34)CC2)nn1	Leishmania major	parasite growth, resazurin	–	72 h, promastigote	IC50	38.5 µM
C=CCn1c(-c2ccc([N+](=O)[O-])cc2)nc2ccccc21	Enterococcus faecalis	microbial growth, broth dilution	ATCC29212	–	MIC	64 µg/mL
